pIC50: −log10 of the molar value.
Key:
Trypanosoma brucei [1] = assay: Trypanocidal activity against bloodstream form of Trypanosoma brucei assessed as inhibition of parasite growth; type: functional, organism-based
How it was run: (§1)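 Bloodstream-form T. brucei were cultured in vitro at pH 7.4. Growth inhibition was expressed as IC50 and IC90, the concentrations that inhibit parasite growth by 50% and 90%. Values are the mean of triplicate experiments ± SEM.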

Trypanosoma brucei [2] = assay: Trypanocidal activity against bloodstream form of Trypanosoma brucei 221 assessed as inhibition of parasite growth incubated for 48 hrs followed by resazurin addition and measured after 16 hrs by resazurin assay; type: functional, organism-based; how it was run: as §1

| SMILES | pIC50 (Trypanosoma brucei [1]) | pIC50 (Trypanosoma brucei [2]) |
| --- | --- | --- |
| CCCC1(c2ccccc2)C(=O)N(CC(=O)NO)C(=O)CN1C (stereo not drawn) | 5.75 | – |
| CC(C)C[C@@H]1NC2(CCCCCC2)C(=O)N(CC(=O)NO)C1=O | – | 7.00 |
| CCCN1CC(=O)N(CC(=O)NO)C(=O)C1(C)c1ccccc1 (stereo not drawn) | 6.33 | – |
| CCCCN1CC(=O)N(CC(=O)NO)C(=O)C1(C)c1ccccc1 (stereo not drawn) | 6.20 | – |
| CN1CC(=O)N(CC(=O)NO)C(=O)C1(C)c1ccccc1 (stereo not drawn) | 6.23 | – |
| CC1(c2ccc([N+](=O)[O-])cc2)NCC(=O)N(CC(=O)NO)C1=O (stereo not drawn) | 4.93 | – |
| CC1(c2ccc(F)cc2)NCC(=O)N(CC(=O)NO)C1=O (stereo not drawn) | 4.72 | – |
| CN1CC(=O)N(CC(=O)NO)C(=O)C1(C)c1ccc(F)cc1 (stereo not drawn) | 5.09 | – |
| CN1CC(=O)N(CC(=O)NO)C(=O)C1(C)c1ccc([N+](=O)[O-])cc1 (stereo not drawn) | 5.91 | – |
| CCCCC1(c2ccccc2)NCC(=O)N(CC(=O)NO)C1=O (stereo not drawn) | 5.76 | – |
| CC1(c2ccccc2)NCC(=O)N(CC(=O)NO)C1=O (stereo not drawn) | 5.16 | – |
| CCCC1(c2ccccc2)NCC(=O)N(CC(=O)NO)C1=O (stereo not drawn) | 5.14 | – |
| CCCCC1(c2ccccc2)C(=O)N(CC(=O)NO)C(=O)CN1C (stereo not drawn) | 5.58 | – |

— ChEMBL document CHEMBL5584279, “New Lipophilic Hydroxamates as Promising Trypanocidal Agents: Design, Synthesis, SAR, and Conformational Behavior Studies” (ACS Med Chem Lett, 2024)
